This is a sample that favours compounds with a hit; in the whole collection about 2.1% have one here.
LMPTP inh – LMPTP phosphatase inhibitors, primary screen, biochemical, fluorescence intensity, uHTS; AID 651560, 2012; Low molecular weight phosphotyrosine protein phosphatase (Homo sapiens), P24666; actives 0.22% (n = 360,000); inhibition, % at 20 µM; recombinant LMPTP-A, OMFP fluorogenic substrate;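 active = compounds that cut the enzyme signal by at least half of the control window in the single-dose screen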
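test system = LMPTP-A | amount = 0.625 nM LMPTP-A final | reagent = fluorogenic phosphatase substrate OMFP at 400 µM final | incubation = 50 min at room temperature | benchmarks = no-enzyme low control, uninhibited high control | medium = Bis-Tris pH 6.0, DTT, detergent | signal = fluorescence intensity of OMFP turnover product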
Scp-1 inhibitor – Scp-1 phosphatase inhibitors, primary screen, biochemical, colorimetric, uHTS. Carboxy-terminal domain RNA polymerase II polypeptide A small phosphatase 1 (Homo …. Recombinant Scp1, phosphopeptide, malachite green phosphate absorbance. inhibition, % at 20 µM. actives 0.88% (n = 340,000). AID 493091, 2011;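 active = inhibition above about 50% at 20 µM, limit read from the data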
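Times: enzyme reaction 45 min at room temperature, colour 5 min, stabilisation 30 min. Material: SCP-1 catalytic fragment, aa 76-261. Medium: Acidic Tris acetate buffer with magnesium and detergent. Signal: colorimetric free-phosphate detection, absorbance 630 nm. Read-out basis: % inhibition of SCP-1 phosphate liberation. Reagent: Phosphorylated 17-residue peptide substrate.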
DNMT1 inh – human DNMT1 methyltransferase inhibitors, primary screen, biochemical, molecular beacon, fluorescence, HinP1I cleavage, uHTS; AID 588458, 2011; inhibition (reported as % activation of signal), % at 10 µM; actives 0.83% (n = 360,000); in the data active = inhibition above about 50%
GRK2 inh – compounds blocking aptamer binding on GRK2 – biochemical, human GRK2, bead flow cytometry, HTS, primary screen; Beta-adrenergic receptor kinase 1 (Homo sapiens), P25098; FAM-aptamer displacement from GRK2; inhibition of aptamer binding, % at 10 µM; actives 0.59% (n = 330,000); AID 488847, 2010;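 active = inhibition of aptamer binding above 40%, roughly 3 SD of noise, on plates passing a quality check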;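 also: median bead fluorescence of bound FAM aptamer so fluorescent compounds give negative values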
Target sequence (P25098 whole entry, looked up): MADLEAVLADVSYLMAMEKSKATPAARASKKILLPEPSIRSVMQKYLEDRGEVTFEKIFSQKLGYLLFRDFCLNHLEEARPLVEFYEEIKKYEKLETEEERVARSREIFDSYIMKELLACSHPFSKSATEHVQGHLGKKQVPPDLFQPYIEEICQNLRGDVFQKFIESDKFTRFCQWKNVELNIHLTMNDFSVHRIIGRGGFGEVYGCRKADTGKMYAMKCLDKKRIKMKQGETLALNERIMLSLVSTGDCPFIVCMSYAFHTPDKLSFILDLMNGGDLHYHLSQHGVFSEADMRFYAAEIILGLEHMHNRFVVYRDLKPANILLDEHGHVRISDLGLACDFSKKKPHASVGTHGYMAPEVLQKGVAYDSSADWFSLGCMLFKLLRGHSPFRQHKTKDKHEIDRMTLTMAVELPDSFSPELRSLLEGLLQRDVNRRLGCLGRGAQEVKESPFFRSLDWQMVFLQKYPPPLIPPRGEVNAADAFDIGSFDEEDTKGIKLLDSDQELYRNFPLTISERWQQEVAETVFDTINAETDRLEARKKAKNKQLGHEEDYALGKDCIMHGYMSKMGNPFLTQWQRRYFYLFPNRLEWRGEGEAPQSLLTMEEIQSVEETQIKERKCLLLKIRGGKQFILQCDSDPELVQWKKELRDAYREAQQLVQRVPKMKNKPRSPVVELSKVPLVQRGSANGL
SUMO1 PPI mod – modulators of SUMO1 protein-protein interactions, primary screen, biochemical, uHTS. actives 0.33% (n = 360,000). inhibition, % at 20 µM. AID 602429, 2012. SUMO1 binding to a labelled peptide, TR-FRET, 1 h; in the data active = inhibition above about 37%
STEP inh – STEP phosphatase inhibitors, primary screen, biochemical, fluorescence intensity, uHTS. recombinant STEP, OMFP fluorogenic substrate. actives 0.25% (n = 360,000). inhibition, % at 20 µM;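 active = inhibition at 20 µM, scaled per plate between control wells, above about 37%, limit read from the data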
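Measure: Control-normalized % inhibition with plate pattern correction | Test system: STEP phosphatase, cell-free reaction | Medium: pH 6.0 Bis-Tris with DTT and Tween 20 | Technique: Fluorescence, 480/540 nm | Times: Reaction 20 min, ambient temperature | Doses: Single compound dose of 20 µM, 1% DMSO final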
Scp-1 conf – Scp-1 phosphatase inhibitors, retest, confirmation, biochemical, colorimetric, single concentration | shares compounds with Scp-1 inhibitor | recombinant SCP-1 catalytic domain, phosphate release, malachite green absorbance | inhibition, % at 20 µM | actives 61% (n = 2,500) | AID 540281, 2011
MG interference – colorimetric readout interference by compounds, confirmation, artefact control for Scp-1 inhibitor project, biochemical, single concentration; shares compounds with Scp-1 inhibitor; Colorimetric interference counterscreen, malachite green absorbance 630 nm; apparent inhibition (interference), % at 20 µM; 2,500 tested, under 10 active;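 also: compounds added after enzyme reaction finished so only phosphate colour detection is probed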
Scp1 DSF – Scp-1 binding by thermal shift, confirmation, orthogonal assay for Scp-1 inhibitor project, biophysical, differential scanning fluorimetry. shares compounds with Scp-1 inhibitor. Recombinant SCP1, Sypro Orange thermal shift Tm. thermal shift relative to vanadate control, % at 40 µM. actives 25% (n = 1,500). AID 540329, 2011;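 active = substances whose mean melting-temperature shift, as a percentage of the reference inhibitor's shift, reaches about 5.3%, limit read from the data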
Beacon interf DR – spectral interference with molecular beacon fluorescence, dose response, artefact control for DNMT1 inhibitor project, biochemical, fluorescent molecular beacon | shares compounds with DNMT1 inh | spectral interference counter-screen | IC50, µM | 200 tested, under 10 active | AID 602382, 2012; call rule not given here
DNMT1 confirm – DNMT1 methyltransferase inhibitor retest, confirmation, biochemical, molecular beacon, fluorescence, single concentration | shares compounds with DNMT1 inh | DNMT1 molecular beacon HinP1I cleavage | inhibition, % at 10 µM | actives 8% (n = 2,300);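 active = average inhibition of at least 30% in the single-concentration confirmation test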
DNMT1 interf – counter-screen for DNMT1 inhibitors: spectral interference; shares compounds with DNMT1 inh; DNMT1 molecular beacon spectral interference counterscreen, fluorescence 485/520; activation (fluorescence interference), % at 10 µM; actives 1% (n = 2,300); AID 602387;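 active = activation of at least 30% at 10 µM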;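 also: DNMT1 catalytic domain with a HinP1I cleavage step and a FAM/dabcyl DNA beacon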
STEP conf – STEP phosphatase inhibitor hit confirmation, biochemical, fluorescence intensity, single concentration; shares compounds with STEP inh; recombinant STEP, OMFP fluorogenic substrate; inhibition, % at 20 µM; actives 32% (n = 520); AID 623866, 2012; call rule not given here
A number is an active result; n = inactive; x = no result shown.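 The calls were made as follows, unless noted: active = inhibition of at least 30% at 20 µM; inactive = the rest.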

SMILES	LMPTP inh	Scp-1 inhibitor	DNMT1 inh	GRK2 inh	SUMO1 PPI mod	STEP inh	Scp-1 conf	MG interference	Scp1 DSF	STEP conf	others
COc1ccc(NC(=O)/C(C#N)=C\c2ccc(Br)o2)cc1	n	94	79	n	n	n	58	n	n	x	DNMT1 confirm=n;DNMT1 interf=n
Clc1ccc(SCc2cc(Cl)nc(-c3ccccc3)n2)cc1	n	n	n	n	n	n	x	x	x	x
CCc1ccc(N=C2NC(=O)/C(=C/c3ccc(OCC(=O)O)cc3)S2)cc1	n	74.2	n	n	n	41.4	42.4	n	n	70.5
O=C(O)C(S)C(S)C(=O)O (stereo not given)	n	95.8	86.2	n	n	50.0	64.8	n	n	100.8
O=C(COc1ccc([N+](=O)[O-])cc1)Nc1nnc(-c2cccnc2)s1	n	75.5	n	n	n	65.5	76.4	n	6.9	75.4
CC(C)=C[C@H]1C[C@H](C)[C@H]2CC[C@H](C)c3c(O)c(O[C@H]4OC[C@H](O)[C@@H](O)[C@@H]4O)c(C)c1c32	n	x	n	x	n	n	x	x	x	x
Cc1ccc(C(=O)NCc2occc2C(=O)O)o1	n	53	53	n	n	n	53	n	n	x	DNMT1 confirm=n;DNMT1 interf=n
O=C(Nc1cccc2ccccc12)c1ccc([N+](=O)[O-])cc1	n	n	n	n	n	n	x	x	x	x
CCOc1cc(/C=C2/NC(=O)NC2=O)cc(Br)c1OCc1ccc(C(=O)O)cc1	56.4	73.4	n	n	n	96.5	87.7	n	n	n
O=C(CSc1nnc(C2CC2)n1C1CC1)N1CCN(c2ccc(O)cc2)CC1	n	x	n	x	n	n	x	x	x	x
NC(=O)c1c(NC(=O)CSc2nnc(-c3ccco3)n2-c2ccccc2)sc2c1CCC2	n	76	86	n	n	n	75	n	n	x	DNMT1 confirm=n;DNMT1 interf=n
O=C(NCCN1CCNC1=O)C1CCC(=O)N(Cc2cccc(C(F)(F)F)c2)C1 (stereo not given)	n	n	n	n	n	n	n	n	x	x
Cc1cccn2c(=O)c3cc(C(N)=S)c(=N)n(CCCOC(C)C)c3nc12	n	n	62	n	n	n	x	x	x	x	DNMT1 confirm=n;DNMT1 interf=n
COC(=O)[C@]12CCCCC=C1N(Cc1ccc3c(c1)OCO3)C(=O)[C@H](CC(=O)NCc1cccc3ccccc13)C2	n	x	x	x	n	x	x	x	x	x
O=C(CSc1cccc[n+]1[O-])Nc1cc2c(cc1Cl)C(=O)c1ccccc1C2=O	50	85	92	n	41	49	n	n	x	x	DNMT1 confirm=n;DNMT1 interf=n
CCOc1ccc(OCc2ccc(C(=O)NC(C)(C)C)o2)cc1	n	n	n	n	n	n	x	x	x	x	DNMT1 confirm=n;DNMT1 interf=n
COc1ccc(C2=NN(C(=O)CCCC(=O)O)C(c3cn(-c4ccccc4)nc3-c3ccccc3)C2)cc1 (stereo not given)	n	96.7	n	n	n	69.8	85.9	n	n	n
O=C(Nc1ccccc1)c1ccc2nc(-c3ccco3)c(-c3ccco3)nc2c1	n	71	83	n	n	n	n	n	x	x	DNMT1 confirm=n;DNMT1 interf=n
Cc1cccc(C)c1NC(=O)C(c1ccccc1)N1CCN(C/C=C/c2ccccc2)CC1 (stereo not given)	n	x	n	x	n	n	x	x	x	x
C[C@H]1CN([C@@H](C)CO)C(=O)c2cc(Br)cnc2O[C@H]1CN(C)S(=O)(=O)c1ccccc1F	n	x	n	x	n	n	x	x	x	x
COc1cc(/C=C(\CCC(=O)O)c2nc3ccccc3s2)ccc1OCC(=O)Nc1c(Cl)cccc1Cl	n	74.9	52.3	n	95.0	49.2	51.9	n	n	n	Beacon interf DR=n;DNMT1 confirm=70.1;DNMT1 interf=n
Cc1ccc(C(=O)O)cc1NC(=S)NC(=O)c1ccc(COc2ccccc2)cc1	n	50	n	n	n	n	37	n	n	x
CNC(=O)COC(=O)c1c2c(nc3ccccc13)CCC2	n	n	n	n	n	n	x	x	x	x
O=C(/C=C/c1ccccc1Cl)Nc1ccc2c(c1)C(=O)NC2=O	70.6	101.1	65.2	n	n	94.7	84.7	n	6.8	n	DNMT1 confirm=n;DNMT1 interf=n
CN1OC[C@@H]2CN(S(=O)(=O)c3cc(Cl)cc(Cl)c3)[C@H](c3ccc(-c4ccc(C#N)cc4)cc3)C[C@@H]21	n	x	n	x	n	n	x	x	x	x
O=C(NCc1cccnc1)c1cccc(S(=O)(=O)N2CCCC2)c1	n	n	n	n	n	n	x	x	x	x
COc1ccc(C2C(C(=O)c3ccco3)=C(O)C(=O)N2c2nnc(C)s2)cc1 (stereo not given)	n	n	n	n	n	n	x	x	x	x
O=C(O)CCC1C(=O)NC(=O)CC1c1ccccc1 (stereo not given)	n	x	n	x	n	n	x	x	x	x
